IC50 and Activity data for 19 molecules are collected here from ChEMBL document CHEMBL1141193, “Design, synthesis, and biological evaluation of hybrid molecules containing alpha-methylene-gamma-butyrolactones and alpha-bromoacryloyl moieties” (J Med Chem, 2005).

Common to all, as to type: functional, cell-based
The subject of experiment [1] is L1210. Description: In vitro antiproliferative activity against murine lymphocytic L1210 leukemia cell line. As to conditions: Mus musculus. Summed up: (§1)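 Exponentially growing cells in RPMI 1640 with 10% FCS, 2 mM L-glutamine, […] and penicillin/streptomycin. Exposed to increasing drug concentrations, diluted from a 1 mg/mL DMSO stock. Cell number per mL was counted by Coulter counter after 48 h, using duplicate cultures per concentration and at least three repeats. IC50 = 50% growth inhibition versus untreated controls, reported as mean ± SE.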

Experiment [2] deals with K562. The experiment can be described thus: In vitro antiproliferative against human chronic myelogenous K562 cell line. In outline:
as §1

Experiment [3] has as its system HL-60. The experiment can be described thus: DNA fragmentation in HL60 cells by ethidium bromide staining at 1 uM for 12 hrs. As to conditions: Homo sapiens.
Experiment [4] relates to HL-60. Description: PARP hydrolysis in HL60 cells by an immunoblot assay. As to conditions: Homo sapiens. In outline:
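HL-60 cell lysates, equal protein per lane, were run on SDS-PAGE and blotted with an anti-PARP monoclonal antibody to detect PARP cleavage. Etoposide was the positive control.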

The test system of experiment [5] is HL-60. Description: Cytochrome c release in HL60 cells by immunoblotting at 1 uM. The conditions noted are these: Homo sapiens. Summed up:
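HL-60 cells treated with 1 or 3 µM compound and harvested at 12 h. Cytosolic lysates were immunoblotted with anti-cytochrome c antibody, looking for the 15 kDa band. β-actin served as loading control.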

For experiment [6], the system named is HL-60. The experiment can be described thus: Condensation of chromatin in HL60 cells at 1 uM for 12 hrs. As to conditions: Homo sapiens. Summed up: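 HL-60 cells exposed to 1 µM compound for 12 h, then DNA stained with Hoechst 33258. Chromatin condensation and apoptotic bodies were examined by fluorescence microscopy. Apoptotic nuclei were counted quantitatively in triplicate, and the experiment was repeated once.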

Experiment [7] concerns HL-60. Description: In vitro antiproliferative activity against human HL60 myeloid leukemia cell line by MTT assay.
Experiment [8] has as its system PBMC. The experiment can be described thus: In vitro antiproliferative activity against human PBM cell line by MTT assay. In outline: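 PBMCs isolated from anticoagulant-treated blood of healthy human donors. Cells were cultured with or without compound for 24 h, and growth was read by MTT dye-reduction assay. IC50 taken from dose-response curves of at least two independent experiments, each in triplicate determinations, as mean ± SE.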

Calls of active or inactive are those of the source. The calls are words filed in the database; no cut-off is given here. Bounds are passed on as bounds.

In the case of `C=C(Br)C(=O)Nc1ccc2sc(C(=O)NCCNC(=O)c3cc(OCC4(C)CC(=C)C(=O)O4)nn3C)cc2c1` (configuration not stated), the results for the 50% inhibitory concentration (IC50) in experiment [1] and in experiment [2] were 840 nM and 1020 nM, respectively.
Take `C=C(Br)C(=O)Nc1ccc2sc(C(=O)O)cc2c1`: the IC50 in experiment [1] was 4500 nM; in experiment [2], 5000 nM.
With `C=C(Br)C(=O)Nc1ccc2sc(C(=O)NCCNC(=O)c3cc(OCC4(c5ccccc5)CC(=C)C(=O)O4)nn3C)cc2c1` (configuration not stated), the results for the IC50 in experiment [1] and in experiment [2] were 290 nM and 270 nM, respectively.
As for `C=C(Br)C(=O)Nc1ccc2c(c1)cc(C(=O)NCCNC(=O)c1cc(OCC3(c4ccc(-c5ccccc5)cc4)CC(=C)C(=O)O3)nn1C)n2C` (configuration not stated), the IC50 in experiment [1] is 280 nM; in experiment [2] it was 360 nM.
With `C=C(Br)C(=O)Nc1ccc2oc(C(=O)NCCNC(=O)c3cc(OCC4(c5ccc(Cl)cc5)CC(=C)C(=O)O4)nn3C)cc2c1` (configuration not stated), the IC50 in experiment [1] came out at 550 nM; in experiment [2] it was 710 nM.
As for `C=C1CC(COc2cc(C(=O)O)n(C)n2)(c2ccc(Cl)cc2)OC1=O` (configuration not stated), the IC50 in experiment [1] and in experiment [2] was above 10000 nM in each case.
With `C=C1CC(COc2cc(C(=O)O)n(C)n2)(c2ccc(-c3ccccc3)cc2)OC1=O` (configuration not stated), the IC50 in experiment [1] and in experiment [2] was above 10000 nM in each case.
For the molecule `C=C(Br)C(=O)Nc1ccc2oc(C(=O)NCCNC(=O)c3cc(OCC4(c5ccc(-c6ccccc6)cc5)CC(=C)C(=O)O4)nn3C)cc2c1` (configuration not stated), the IC50 in experiment [1] stood at 270 nM; in experiment [2], 410 nM.
As for `C=C(Br)C(=O)Nc1ccc2oc(C(=O)NCCNC(=O)c3cc(OCC4(c5ccccc5)CC(=C)C(=O)O4)nn3C)cc2c1` (configuration not stated), the outcome in experiment [3], in experiment [4], in experiment [5] and in experiment [6] was Active. Besides, the 50% inhibitory concentration (IC50) was 310 nM in experiment [1], 420 nM in experiment [2], 270 nM in experiment [7] and 5440 nM in experiment [8].
As to `C=C(Br)C(=O)Nc1ccc2c(c1)cc(C(=O)NCCNC(=O)c1cc(OCC3(c4ccccc4)CC(=C)C(=O)O3)nn1C)n2C` (configuration not stated), the result in experiment [3], in experiment [4], in experiment [5] and in experiment [6] was Active. For the same molecule, the IC50 in experiment [1] turned out to be 50 nM; in experiment [2] it was 80 nM; in experiment [7] it was 110 nM; in experiment [8], 2520 nM.
As for `C=C(Br)C(=O)Nc1ccc2c(c1)cc(C(=O)O)n2C`, the IC50 in experiment [1] is 2070 nM; in experiment [2], 3370 nM.
For `C=C1CC(C)(COc2cc(C(=O)O)n(C)n2)OC1=O` (configuration not stated), the IC50 in experiment [1] and in experiment [2] was above 10000 nM throughout.
As to `C=C(Br)C(=O)Nc1ccc2sc(C(=O)NCCNC(=O)c3cc(OCC4(c5ccc(-c6ccccc6)cc5)CC(=C)C(=O)O4)nn3C)cc2c1` (configuration not stated), the result in experiment [3], in experiment [4], in experiment [5] and in experiment [6] was Active. Moreover, the IC50 in experiment [1] came to 290 nM; in experiment [2], 380 nM; in experiment [7] it was 360 nM; in experiment [8] it was 8610 nM.
As for `C=C(Br)C(=O)Nc1ccc2[nH]c(C(=O)O)cc2c1`, the IC50 in experiment [1] was determined as 4300 nM; in experiment [2] it was 5600 nM.
For `C=C(Br)C(=O)Nc1ccc2[nH]c(C(=O)NCCNC(=O)c3cc(OCC4(c5ccc(-c6ccccc6)cc5)CC(=C)C(=O)O4)nn3C)cc2c1` (configuration not stated), the values for the IC50 in experiment [1] and in experiment [2] were 360 nM and 480 nM, respectively.
In the case of `C=C(Br)C(=O)Nc1ccc2oc(C(=O)O)cc2c1`, the values for the IC50 in experiment [1] and in experiment [2] were 2950 nM and 7250 nM, respectively.
As for `C=C(Br)C(=O)Nc1ccc2sc(C(=O)NCCNC(=O)c3cc(OCC4(c5ccc(Cl)cc5)CC(=C)C(=O)O4)nn3C)cc2c1` (configuration not stated), the outcome in experiment [3], in experiment [4], in experiment [5] and in experiment [6] was Active. Moreover, the IC50 in experiment [1] was found to be 260 nM; in experiment [2], 410 nM; in experiment [7], 290 nM; in experiment [8], 6820 nM.
As to `C=C1CC(COc2cc(C(=O)O)n(C)n2)(c2ccccc2)OC1=O` (configuration not stated), the IC50 in experiment [1] and in experiment [2] was above 10000 nM throughout.
For `C=C(Br)C(=O)Nc1ccc2[nH]c(C(=O)NCCNC(=O)c3cc(OCC4(c5ccccc5)CC(=C)C(=O)O4)nn3C)cc2c1` (configuration not stated), the results for the IC50 in experiment [1] and in experiment [2] were 850 nM and 630 nM, respectively.
